Measurements from ChEMBL document CHEMBL5370680, “Design and Biological Evaluation of Piperazine-Bearing Nitrobenzamide Hypoxia/GDEPT Prodrugs: The Discovery of CP-506” (ACS Med Chem Lett, 2023).

Tested on: not listed separately
Test: Selectivity ratio of IC50 for antiproliferative activity against wild type human NCI-H1299 cells to IC50 for antiproliferative activity against human NCI-H1299 cells expressing AKR1C3
Assay type: functional
Settings: time 4 hrs
Procedure, shortened: (§1)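 Ratio of mean IC50 in non-transfected wild-type cells to mean IC50 in the AKR1C3- or NfsA_Ec-transfected line. IC50 is from a 4 h prodrug exposure and 5 days' regrowth.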

Question: For `CC(C)N1CCN(C(=O)c2cc(N(CCBr)CCBr)c(S(C)(=O)=O)cc2[N+](=O)[O-])CC1`, which “Ratio IC50” value is on record?
Answer: 0.9

Question: Which “Ratio IC50” value does the source give for `CCS(=O)(=O)c1cc([N+](=O)[O-])c(C(=O)N2CCN(C)CC2)cc1N(CCBr)CCBr` here?
Answer: 1.5

Tested on: NCI-H1299
Test: Antiproliferative activity against human NCI-H1299 cells expressing NfsA of Escherichia coli assessed as cell growth inhibition measured after 4 hrs
Assay type: functional
Settings: NCI-H1299, 4 h
Procedure, shortened: (§2)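 Monolayer antiproliferative assay using wild-type cells and isogenic lines transfected with AKR1C3 or E. coli NfsA. Cells exposed to prodrug for 4 h, then regrown for 5 days. IC50 is 50% growth inhibition versus untreated controls. Mean values reported, CV <20%.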

Question: Which IC50 does the source give for `CC(C)N1CCN(C(=O)c2cc(N(CCBr)CCBr)c(S(C)(=O)=O)cc2[N+](=O)[O-])CC1` here?
Answer: 0.287 µM

Question: With `CCS(=O)(=O)c1cc([N+](=O)[O-])c(C(=O)N2CCN(C)CC2)cc1N(CCBr)CCBr` as the compound, how does the IC50 read?
Answer: 0.546 µM

Tested on: HCT-116
Test: Antiproliferative activity against human HCT-116 cells in three-dimensional cell culture multicellular layer expressing NfsA of Escherichia coli assessed as fold change in plating efficiency at 10 uM
Assay type: functional
Settings: not given
Procedure, shortened: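 Mixed MCLs of wild-type HCT116 with 3% NfsA_Ec-expressing cells, against 100% wild-type MCLs, exposed to 10 μM prodrug. Clonogenic plating efficiency measured. Fold change is the plating-efficiency ratio between wild-type and transfected MCLs. ≥3 independent experiments.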

Question: For `CC(C)N1CCN(C(=O)c2cc(N(CCBr)CCBr)c(S(C)(=O)=O)cc2[N+](=O)[O-])CC1`, which “fold change (FC)” value is on record?
Answer: 1943

Question: For `CCS(=O)(=O)c1cc([N+](=O)[O-])c(C(=O)N2CCN(C)CC2)cc1N(CCBr)CCBr`, which “fold change (FC)” value is on record?
Answer: 709

Tested on: HCT-116
Test: Antiproliferative activity against wild type human HCT-116 cells assessed as cell growth inhibition measured after 4 hrs
Assay type: functional, cell-based
Settings: HCT-116, 4 h
Procedure, shortened: as §2

Question: Which IC50 does the source give for `CC(C)N1CCN(C(=O)c2cc(N(CCBr)CCBr)c(S(C)(=O)=O)cc2[N+](=O)[O-])CC1` here?
Answer: 61 µM

Question: Which IC50 does the source give for `CCS(=O)(=O)c1cc([N+](=O)[O-])c(C(=O)N2CCN(C)CC2)cc1N(CCBr)CCBr` here?
Answer: 83 µM

Tested on: NCI-H1299
Test: Antiproliferative activity against wild type human NCI-H1299 cells assessed as cell growth inhibition measured after 4 hrs
Assay type: functional, cell-based
Settings: NCI-H1299, 4 h
Procedure, shortened: as §2

Question: With `CC(C)N1CCN(C(=O)c2cc(N(CCBr)CCBr)c(S(C)(=O)=O)cc2[N+](=O)[O-])CC1` as the compound, how does the IC50 read?
Answer: 59 µM

Question: With `CCS(=O)(=O)c1cc([N+](=O)[O-])c(C(=O)N2CCN(C)CC2)cc1N(CCBr)CCBr` as the compound, how does the IC50 read?
Answer: 85 µM

Tested on: not listed separately
Test: Selectivity ratio of IC50 for antiproliferative activity against wild type human HCT-116 cells to IC50 for antiproliferative activity against human HCT-116 cells expressing NfsA of Escherichia coli
Assay type: functional
Settings: time 4 hrs
Procedure, shortened: as §1

Question: Which “Ratio IC50” value does the source give for `CC(C)N1CCN(C(=O)c2cc(N(CCBr)CCBr)c(S(C)(=O)=O)cc2[N+](=O)[O-])CC1` here?
Answer: 462

Question: With `CCS(=O)(=O)c1cc([N+](=O)[O-])c(C(=O)N2CCN(C)CC2)cc1N(CCBr)CCBr` as the compound, how does the “Ratio IC50” value read?
Answer: 359

Tested on: not listed separately
Test: Selectivity ratio of IC50 for antiproliferative activity against wild type human NCI-H1299 cells to IC50 for antiproliferative activity against human NCI-H1299 cells expressing NfsA of Escherichia coli
Assay type: functional
Settings: time 4 hrs
Procedure, shortened: as §1

Question: Which “Ratio IC50” value does the source give for `CC(C)N1CCN(C(=O)c2cc(N(CCBr)CCBr)c(S(C)(=O)=O)cc2[N+](=O)[O-])CC1` here?
Answer: 206

Question: Which “Ratio IC50” value does the source give for `CCS(=O)(=O)c1cc([N+](=O)[O-])c(C(=O)N2CCN(C)CC2)cc1N(CCBr)CCBr` here?
Answer: 156

Tested on: not listed separately
Test: Octanol/water partition coefficient, log D of the compound at pH 7.4
Assay type: physicochemical
Settings: not given
Procedure, shortened: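 Octanol–water partition coefficient by shake-flask method at pH 7.4.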

Question: Which logD does the source give for `CC(C)N1CCN(C(=O)c2cc(N(CCBr)CCBr)c(S(C)(=O)=O)cc2[N+](=O)[O-])CC1` here?
Answer: 1.9

Question: With `CCS(=O)(=O)c1cc([N+](=O)[O-])c(C(=O)N2CCN(C)CC2)cc1N(CCBr)CCBr` as the compound, how does the logD read?
Answer: 2.2

Tested on: NCI-H1299
Test: Antiproliferative activity against human NCI-H1299 cells expressing AKR1C3 assessed as cell growth inhibition measured after 4 hrs
Assay type: functional, cell-based
Settings: NCI-H1299, 4 h
Procedure, shortened: as §2

Question: For `CC(C)N1CCN(C(=O)c2cc(N(CCBr)CCBr)c(S(C)(=O)=O)cc2[N+](=O)[O-])CC1`, which IC50 is on record?
Answer: 69 µM

Question: Which IC50 does the source give for `CCS(=O)(=O)c1cc([N+](=O)[O-])c(C(=O)N2CCN(C)CC2)cc1N(CCBr)CCBr` here?
Answer: 58 µM

Tested on: HCT-116
Test: Antiproliferative activity against human HCT-116 cells expressing AKR1C3 assessed as cell growth inhibition measured after 4 hrs
Assay type: functional, cell-based
Settings: HCT-116, 4 h
Procedure, shortened: as §2

Question: For `CC(C)N1CCN(C(=O)c2cc(N(CCBr)CCBr)c(S(C)(=O)=O)cc2[N+](=O)[O-])CC1`, which IC50 is on record?
Answer: 53 µM

Question: With `CCS(=O)(=O)c1cc([N+](=O)[O-])c(C(=O)N2CCN(C)CC2)cc1N(CCBr)CCBr` as the compound, how does the IC50 read?
Answer: 73 µM

Tested on: not listed separately
Test: Selectivity ratio of IC50 for antiproliferative activity against wild type human HCT-116 cells to IC50 for antiproliferative activity against human HCT-116 cells expressing AKR1C3
Assay type: functional
Settings: time 4 hrs
Procedure, shortened: as §1

Question: With `CC(C)N1CCN(C(=O)c2cc(N(CCBr)CCBr)c(S(C)(=O)=O)cc2[N+](=O)[O-])CC1` as the compound, how does the “Ratio IC50” value read?
Answer: 1.2

Question: Which “Ratio IC50” value does the source give for `CCS(=O)(=O)c1cc([N+](=O)[O-])c(C(=O)N2CCN(C)CC2)cc1N(CCBr)CCBr` here?
Answer: 1.1

Tested on: HCT-116
Test: Antiproliferative activity against human HCT-116 cells in three-dimensional cell culture multicellular layer expressing AKR1C3 assessed as fold change in plating efficiency at 10 uM
Assay type: functional
Settings: not given
Procedure, shortened: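 100% AKR1C3-expressing HCT116 MCLs, against wild-type HCT116 MCLs, exposed to 10 μM prodrug. Clonogenic plating efficiency measured. Fold change is the plating-efficiency ratio between wild-type and transfected MCLs. ≥3 independent experiments.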

Question: For `CC(C)N1CCN(C(=O)c2cc(N(CCBr)CCBr)c(S(C)(=O)=O)cc2[N+](=O)[O-])CC1`, which “fold change (FC)” value is on record?
Answer: 0.9

Question: For `CCS(=O)(=O)c1cc([N+](=O)[O-])c(C(=O)N2CCN(C)CC2)cc1N(CCBr)CCBr`, which “fold change (FC)” value is on record?
Answer: 1.1

Tested on: HCT-116
Test: Antiproliferative activity against human HCT-116 cells expressing NfsA of Escherichia coli assessed as cell growth inhibition measured after 4 hrs
Assay type: functional
Settings: HCT-116, 4 h
Procedure, shortened: as §2

Question: Which IC50 does the source give for `CC(C)N1CCN(C(=O)c2cc(N(CCBr)CCBr)c(S(C)(=O)=O)cc2[N+](=O)[O-])CC1` here?
Answer: 0.132 µM

Question: For `CCS(=O)(=O)c1cc([N+](=O)[O-])c(C(=O)N2CCN(C)CC2)cc1N(CCBr)CCBr`, which IC50 is on record?
Answer: 0.231 µM
